Compound activity from PubChem.
OX1R antag-1 = antagonists of human orexin 1 receptor (OX1R); AID 485270; OX1R-expressing cells, FRET antagonist read-out; O43613; 1.8% of 330,000 active; inhibition, % at 6.6 µM; in the data active = inhibition mostly above about 38%, no sharp cut-off; inactive = mostly below about 40%;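 also: 0% = agonist challenge alone and 100% = reference antagonist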
Target sequence (O43613 whole entry, looked up): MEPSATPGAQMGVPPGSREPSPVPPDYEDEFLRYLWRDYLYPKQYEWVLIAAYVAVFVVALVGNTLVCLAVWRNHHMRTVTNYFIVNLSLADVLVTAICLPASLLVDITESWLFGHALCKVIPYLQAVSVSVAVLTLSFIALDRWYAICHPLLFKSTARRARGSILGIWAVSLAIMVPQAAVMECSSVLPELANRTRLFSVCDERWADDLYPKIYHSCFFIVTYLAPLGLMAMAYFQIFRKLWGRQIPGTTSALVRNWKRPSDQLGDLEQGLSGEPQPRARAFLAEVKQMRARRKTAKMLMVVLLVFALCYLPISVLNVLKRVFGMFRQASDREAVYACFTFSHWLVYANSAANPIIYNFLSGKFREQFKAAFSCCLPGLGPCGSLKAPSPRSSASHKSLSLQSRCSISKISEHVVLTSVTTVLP
OX1R antag-2 = antagonists of human orexin 1 receptor; O43613; CHO/OX1R cells, Fluo-8 calcium fluorescence, orexin A; inhibition, % at 5 µM; 0.43% of 330,000 active; AID 434989;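 active = inhibition above its plate's threshold, mean inhibition of all tested compounds on the plate plus 3 SD, cut at about 37% in these data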;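 also: 0% = orexin A challenge wells and 100% = SB-334867-A antagonist wells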
CHO parental Ca = counter-screen for OX1R antagonists: effect in parental CHO cells; parental CHO-K1, ATP-induced calcium, Fluo-8 fluorescence; inhibition, % at 5.6 µM; 0.63% of 330,000 active;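 active = inhibition above that plate's mean sample inhibition plus 3 SD, cut at about 26% in these data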;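 also: 0% = ATP-challenged DMSO wells and 100% = DMSO wells without ATP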
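Material – parental CHO cells · Reagent – ATP stimulus · Compound – single nominal dose of 5.6 µM per compound · Detection – Fluo-8 fluorescence · Read-out basis – percent inhibition of calcium signal · Controls – ATP-challenged DMSO wells low, unchallenged DMSO wells high · Repeats – no replicates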
CHO-K1 Ca ag = M1 agonist counterscreen hit in parental CHO-K1 cells. Fluo-8 calcium fluorescence; scaled to maximal ATP response, vehicle zero. activation, % at 3 µM. 0.48% of 360,000 active. AID 602248; in the data active = activation above about 15%;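 also: untransfected CHO-K1 host cells lacking M1 receptor as counterscreen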
CHO-K1 Ca PAM = M1 PAM counterscreen hit in parental CHO-K1 cells | ATP EC20, Fluo-8 calcium fluorescence; 0% at ATP EC20, 100% at ATP max | activation, % at 3 µM | 0.02% of 360,000 active | AID 602247;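 active = activation above the run cutoff, the mean activation of all test compounds plus 3 SD, cut at about 40% in these data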;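 also: peak over basal fluorescence ratio in a 140 s read after ATP addition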
CHO-K1 Ca antag = nonselective inhibitor or artifact in parental CHO-K1 cells. ATP-induced calcium, Fluo-8 fluorescence. inhibition, % at 3 µM. 0.6% of 360,000 active. AID 602250;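 active = inhibition above a per-plate cutoff, the plate's mean sample inhibition plus 3 SD, cut at about 24% in these data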;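 also: 0% = DMSO plus EC80 ATP and 100% = DMSO alone without ATP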
Starred values were filed as active, the others as inactive; / = not tested or not shown. A selection: hits, their analogues and other compounds. The true share with any hit is near 2.9%.

SMILES	OX1R antag-1	OX1R antag-2	CHO parental Ca	CHO-K1 Ca ag	CHO-K1 Ca PAM	CHO-K1 Ca antag
CCOC(=O)c1ccc(NC(=O)c2nc(S(=O)(=O)Cc3ccccc3)ncc2Cl)cc1	13.2	73.4*	27.0	-0.6	-3.9	16.2
CCc1ccc(OCC(=O)Nc2ccncc2)c(Br)c1	4.1	28.4	27.4	9.3	-26.1	21.0
CC(C)OC(=O)NCCOC(=O)Nc1ccc(Cl)c(Cl)c1	38.1	40.5	50.2*	6.0	7.9	17.2
COc1ccc(C(=O)NC2CCCc3c2cnn3-c2ccc(C)c(C)c2)c(OC)c1OC (stereo unspecified)	14.3	-45.3	-26.8	2.4	9.4	1.3
CCOc1ccc(Br)cc1C1C(C(=O)OC)=C(N)Oc2cc(N(C)C)ccc21 (stereo unspecified)	21.4	-25.6	-11.8	0.6	21.1	-2.0
CC(=O)OCCCNc1cc(Sc2ccc(C)cc2)c2nonc2c1[N+](=O)[O-]	18.0	1.1	1.4	0.6	11.3	-9.5
COc1ccc(C(=O)CSC2=NS(=O)(=O)c3cc(Cl)ccc3N2)cc1	61.9*	-10.8	-7.1	2.3	12.5	9.3
CC(C)(C)OC(=O)NCCCCCNC(=O)c1[nH]cnc1C(=O)N[C@@H](Cc1ccccc1)C(=O)OCc1ccccc1	8.0	73.3*	47.3*	1.2	-0.1	4.6
COc1ccc(C)cc1N=Nc1ccc(O)c2ncccc12	/	/	/	4.3	13.4	13.2
CCn1c(SCC(=O)Nc2nc3ccccc3s2)nc2c(c1=O)SC(C)C2 (stereo unspecified)	38.9	19.8	14.3	/	/	/
C=CCc1cc(Cl)ccc1OCCNCCCOC	26.2	-22.6	-8.1	2.4	5.4	-10.1
COc1cccc(-c2csc(NC(=O)Nc3ccccc3)n2)c1	74.1*	45.1*	32.4*	13.4	-15.8	1.1
CCOC(=O)c1ccccc1NC(=O)COC(=O)C1CC(=O)N(CCc2ccccc2)C1 (stereo unspecified)	18.8	-40.0	-20.8	2.4	21.1	12.5
Cn1nccc1C(=O)NC1CCCc2c1cnn2-c1ccc(C(C)(C)C)cc1 (stereo unspecified)	48.7*	22.2	55.6*	14.2	-14.6	32.6*
CCCCNC(=S)Nc1ccc(Cl)cc1	15.8	2.9	4.8	10.2	-11.1	30.6*
Oc1ccc(N=Nc2ccc3c(c2)OCCO3)c2cccnc12	21.1	47.9*	44.7*	2.7	6.1	-6.5
CCC(NS(=O)(=O)c1cn(C)nc1C)c1ccccc1 (stereo unspecified)	-4.5	-0.8	-14.0	0.2	15.9	-6.2
COc1cc(/C=C(\C#N)C(=O)c2c[nH]c3ccccc23)cc(OC)c1O	36.2	6.1	-2.4	19.4*	7.4	14.3
O=C(N/N=C/C=C\c1cccc([N+](=O)[O-])c1)c1cccnc1	35.5*	-20.4	-4.3	1.2	22.8	-3.6
Cc1cccc(C)c1OCCCN1CCOCC1	-2.4	-14.1	-5.1	0.5	2.6	-10.6
Cc1ccc(-c2cc(C(=O)N3N=C(C(F)F)CC3(O)C(F)F)c3ccccc3n2)cc1C (stereo unspecified)	26.3	10.1	44.9*	0.3	5.6	-30.1
CSc1ccc(S(=O)(=O)NCC(=O)OC(C)C(=O)NCc2ccccc2)cc1[N+](=O)[O-] (stereo unspecified)	66.9*	-20.2	9.2	2.0	6.7	-3.7
Cc1ccc(O)c(NC(=S)NC(=O)C(C)C)c1	10.2	-14.0	-16.6	-0.5	5.6	-6.9
CC(=O)c1cnc2c(-c3ccc(Cl)cc3)cnn2c1C	30.2	4.3	3.7	-0.6	-8.0	30.3*
O=C1NCCCC1C(=O)N/N=C/c1cccc([N+](=O)[O-])c1 (stereo unspecified)	24.5	2.3	6.6	0.9	8.2	-3.0
SMILES	OX1R antag-1	OX1R antag-2	CHO parental Ca	CHO-K1 Ca ag	CHO-K1 Ca PAM	CHO-K1 Ca antag
COc1ccc2cc3cc(C(=O)NCC4CCCO4)oc3nc2c1 (stereo unspecified)	74.4*	-4.3	-9.8	0.9	14.2	-7.4
CC(C)CCOc1cccc(OCC(=O)Nc2ccncc2)c1	43.7	54.6*	59.0*	13.9	-15.4	27.8*
O=C(Nc1ccc([N+](=O)[O-])cn1)c1ccc(Br)o1	64.1*	-4.9	-9.8	0.5	21.9	-1.3
O=C(COc1ccc(OCc2ccccc2)cc1)NC1CCOC1=O (stereo unspecified)	28.1	-1.7	37.9*	1.9	-0.8	8.4
CCSc1nnc(-c2ccncc2)o1	3.4	-5.0	-2.5	0.1	8.4	-4.2
Cc1ccc(OCCNC(=O)CNC(=O)c2ccc3c(c2)OCO3)cc1	4.8	-21.3	-14.7	-0.3	-14.7	10.8
O=C(CCNC(=O)c1ccc([N+](=O)[O-])cc1)Nc1ccc(F)cc1	31.2	-12.9	-5.3	0.6	-6.0	-9.7
CCn1c(=NC(=O)C2COc3ccccc3O2)sc2c(C)ccc(OC)c21 (stereo unspecified)	21.7	-22.4	-9.6	0.0	7.0	-10.9
COc1ccccc1N1CCN(S(=O)(=O)CCNC(=O)Cc2ccc(F)cc2)CC1	4.0	-21.4	-10.3	6.0	12.4	-7.6
CCc1cc(C(=O)OCC(=O)NCCc2ccccc2)sc1C	/	/	/	-0.1	-9.2	3.7
O=C(Nc1ccc2c(c1)N(S(=O)(=O)c1cccs1)CCC2)c1c(F)cccc1Cl	54.8*	10.6	-2.6	0.5	4.0	-11.5
Cc1cc(C(=O)N2CCC2(C)C(=O)NS(=O)(=O)c2cccc(Cl)c2)nn1C (stereo unspecified)	/	/	/	1.1	34.2	-16.4
CCCN1Cc2cccc(C(=O)Nc3ccc(-c4nc5ccccc5[nH]4)cc3)c2C1=O	18.8	-18.8	-20.3	1.4	-0.2	14.4
O=C(CSc1nnc(COc2ccccc2F)n1-c1ccccc1)NC1CCS(=O)(=O)C1 (stereo unspecified)	10.4	-12.0	-3.6	-0.4	-12.9	27.7*
O=C(Oc1c(Br)cc([N+](=O)[O-])cc1Br)c1cccnc1	52.7*	-15.1	-1.1	8.4	6.2	3.6
NC(=O)[C@@H]1CCCN1Cc1nc(-c2ccc(C(F)(F)F)cc2)no1	3.5	-12.2	-6.9	6.2	16.1	-0.8
Cc1ccc2c(c1)nnn2C1CCN(S(=O)(=O)c2ccc3ccccc3c2)CC1	3.3	-9.6	-19.2	-0.2	-4.4	6.3
CCOCCCNC(=O)C(Cc1ccccc1)NS(=O)(=O)c1cccc2nsnc12 (stereo unspecified)	38.7	-3.8	-20.1	4.2	28.6	-12.9
COP(=O)(OC)C(=NNS(=O)(=O)c1ccc(C)cc1)c1ccccc1	/	/	/	-0.6	-22.1	6.0
CSc1ccc(Cl)c(C(=O)NCCOc2cc(C)ccc2C(C)C)c1	27.2	46.5*	53.1*	-0.8	-10.4	-7.8
N/C(=N\OC(=O)/C=C/c1ccccc1)c1ccccc1	8.9	-15.8	-8.1	0.0	10.7	-10.8
